Where two headings read alike, the source gives them in different places.
Legend:
Assay type in all cases: cell-based
[1] = system: 3T3-L1, a fibroblast cell line; assay: Screening of toxicity in normal cell line; settings: Mus musculus, 3T3-L1, 72 h, read-out: IC50 3T3-L1 72 h
In short: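 3T3-L1 fibroblasts are kept in DMEM with 5% FBS and antibiotics at 37 °C in humidified 5% CO2. They are seeded at 5 × 10^3 per well and grown to confluency, then treated with a range of test compound concentrations. MTT is added for 3 h after removing the medium, and formazan is dissolved in DMSO. A570 is read and percentage cell death is calculated.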

[2] = system: human lung adenocarcinoma (A549); assay: MTT assay, antiproliferative activity, A549
In short: (§1)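 A549 cells are grown in DMEM and MDA-MB-231 cells in MEM, both with FBS and antibiotics, at 37 °C in humidified 5% CO2, then trypsinized. Cells are seeded at 5 × 10^3 per well and grown to confluency. They are exposed to a range of test compound concentrations for 24 h or 72 h, with 5-fluorouracil as reference. Medium is removed, MTT is added for 3 h, and formazan is dissolved in DMSO. A570 is read and percentage cell death is calculated.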

[3] = system: human breast adenocarcinoma (MDA-MB-231); assay: MTT assay, antiproliferative activity, MDA-MB-231
In short: as §1

IC50 ([2]; A549, 24 h, read-out: IC50 A549 24 h): 747 ± 0.13 µM
IC50 ([2]; A549, 72 h, read-out: IC50 A549 72 h): 17 ± 0.41 µM
IC50 ([3]; MDA-MB-231, 24 h, read-out: IC50 MDA-MB-231 24 h): 885 ± 0.76 µM
IC50 ([3]; MDA-MB-231, 72 h, read-out: IC50 MDA-MB-231 72 h): 29.01 ± 0.01 µM
Structure (SMILES): O=c1[nH]cc(F)c(=O)[nH]1 [5-fluorouracil]
IC50 [1]: 41.4 ± 1.05 µM
